Experiments:
[1] = test system: NCI-H69; assay: Antiproliferative activity against human NCI-H69 cells assessed as reduction in cell viability measured for 72 hrs bt MTT assay; format: functional
[2] = Potentiation factor, ratio of GI50 for SN-38 resistant dog MDCK-II-BCRP cells expressing BCRP cells to GI50 for reversal of SN-38 resistance in dog MDCK-II-BCRP cells assessed as SN-38 GI50 at 0.1 uM (reference value: 1 uM); format: functional, Canis lupus familiaris
Summary of the method: (§1)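 Reversal assay: resistant lines (A2780/ADR, H69AR, MDCK II BCRP) and parental lines seeded as for MTT assay with modulator solutions of 1, 10 and 100 µM added (final 0.1, 1, 10 µM) and daunorubicin (P-gp, MRP1) or SN-38 (BCRP) at final 10 nM–10 µM. 72 h, MTT read-out; GI50 by variable-slope fit. Resistance factor = resistant/sensitive GI50; potentiation factor = GI50 without/with modulator.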

[3] = test system: A2780; assay: Antiproliferative activity against human A2780 cells assessed as reduction in cell viability measured for 72 hrs bt MTT assay; format: functional
[4] = Reversal of Daunorubicin resistance in human A2780 ADR cells assessed as Daunorubicin GI50 at 10 uM measured for 72 hrs by MTT assay; format: functional; summary of the method: as §1
[5] = target: T1, BCRP (ABCG2) (Homo sapiens, UniProt Q9UNQ0); assay: Inhibition of BCRP (unknown origin) expressed in dog MDCK-II cells at 10 uM using pheophorbide A as substrate preincubated for 20 mins followed by substrate addition and measured after 120 mins by flow cytometry analysis relative to control; format: cell-based; settings: probe pheophorbide A
T1 sequence (Q9UNQ0 whole entry): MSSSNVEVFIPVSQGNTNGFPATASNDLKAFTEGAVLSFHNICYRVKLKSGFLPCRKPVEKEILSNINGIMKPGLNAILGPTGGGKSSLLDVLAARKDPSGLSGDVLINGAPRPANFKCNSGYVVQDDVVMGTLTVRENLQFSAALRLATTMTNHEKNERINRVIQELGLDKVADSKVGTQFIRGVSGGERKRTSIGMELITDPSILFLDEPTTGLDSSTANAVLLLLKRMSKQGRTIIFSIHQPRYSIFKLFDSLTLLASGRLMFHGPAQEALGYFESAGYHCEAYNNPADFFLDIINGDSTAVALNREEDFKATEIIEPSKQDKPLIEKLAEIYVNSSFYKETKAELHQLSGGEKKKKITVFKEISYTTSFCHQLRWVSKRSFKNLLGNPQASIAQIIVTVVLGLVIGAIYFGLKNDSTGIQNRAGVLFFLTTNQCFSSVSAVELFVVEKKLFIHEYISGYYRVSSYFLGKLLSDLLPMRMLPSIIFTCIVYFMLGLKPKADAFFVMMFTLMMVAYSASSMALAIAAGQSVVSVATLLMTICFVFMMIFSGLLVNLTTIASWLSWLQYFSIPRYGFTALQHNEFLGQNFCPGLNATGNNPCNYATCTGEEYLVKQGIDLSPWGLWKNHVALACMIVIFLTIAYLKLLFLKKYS
Summary of the method: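 MDCK II cells transfected with human wild-type BCRP cDNA C-terminally fused to GFP, grown in DMEM/10% FBS. About 45,000 cells per well preincubated 20 min at 37 °C, 5% CO2 with compound (100 nM–100 µM added solutions), then pheophorbide A (5 µM solution added) for 120 min to steady state. Resuspended; flow cytometry, 488 nm excitation, FL3 (≥670 nm); GFP in FL1. Reference inhibitor 24 at 10 µM = 100%.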

[6] = Potentiation factor, ratio of GI50 for SN-38 resistant dog MDCK-II-BCRP cells expressing BCRP cells to GI50 for reversal of SN-38 resistance in dog MDCK-II-BCRP cells assessed as SN-38 GI50 at 1 uM (reference value: 1 uM); format: functional, Canis lupus familiaris; summary of the method: as §1
[7] = target: ATP-dependent translocase ABCB1 (Homo sapiens, UniProt P08183); assay: Inhibition of P-gp (unknown origin) incubated for 30 mins by calcein AM analysis
ATP-dependent translocase ABCB1, sequence (P08183 whole entry): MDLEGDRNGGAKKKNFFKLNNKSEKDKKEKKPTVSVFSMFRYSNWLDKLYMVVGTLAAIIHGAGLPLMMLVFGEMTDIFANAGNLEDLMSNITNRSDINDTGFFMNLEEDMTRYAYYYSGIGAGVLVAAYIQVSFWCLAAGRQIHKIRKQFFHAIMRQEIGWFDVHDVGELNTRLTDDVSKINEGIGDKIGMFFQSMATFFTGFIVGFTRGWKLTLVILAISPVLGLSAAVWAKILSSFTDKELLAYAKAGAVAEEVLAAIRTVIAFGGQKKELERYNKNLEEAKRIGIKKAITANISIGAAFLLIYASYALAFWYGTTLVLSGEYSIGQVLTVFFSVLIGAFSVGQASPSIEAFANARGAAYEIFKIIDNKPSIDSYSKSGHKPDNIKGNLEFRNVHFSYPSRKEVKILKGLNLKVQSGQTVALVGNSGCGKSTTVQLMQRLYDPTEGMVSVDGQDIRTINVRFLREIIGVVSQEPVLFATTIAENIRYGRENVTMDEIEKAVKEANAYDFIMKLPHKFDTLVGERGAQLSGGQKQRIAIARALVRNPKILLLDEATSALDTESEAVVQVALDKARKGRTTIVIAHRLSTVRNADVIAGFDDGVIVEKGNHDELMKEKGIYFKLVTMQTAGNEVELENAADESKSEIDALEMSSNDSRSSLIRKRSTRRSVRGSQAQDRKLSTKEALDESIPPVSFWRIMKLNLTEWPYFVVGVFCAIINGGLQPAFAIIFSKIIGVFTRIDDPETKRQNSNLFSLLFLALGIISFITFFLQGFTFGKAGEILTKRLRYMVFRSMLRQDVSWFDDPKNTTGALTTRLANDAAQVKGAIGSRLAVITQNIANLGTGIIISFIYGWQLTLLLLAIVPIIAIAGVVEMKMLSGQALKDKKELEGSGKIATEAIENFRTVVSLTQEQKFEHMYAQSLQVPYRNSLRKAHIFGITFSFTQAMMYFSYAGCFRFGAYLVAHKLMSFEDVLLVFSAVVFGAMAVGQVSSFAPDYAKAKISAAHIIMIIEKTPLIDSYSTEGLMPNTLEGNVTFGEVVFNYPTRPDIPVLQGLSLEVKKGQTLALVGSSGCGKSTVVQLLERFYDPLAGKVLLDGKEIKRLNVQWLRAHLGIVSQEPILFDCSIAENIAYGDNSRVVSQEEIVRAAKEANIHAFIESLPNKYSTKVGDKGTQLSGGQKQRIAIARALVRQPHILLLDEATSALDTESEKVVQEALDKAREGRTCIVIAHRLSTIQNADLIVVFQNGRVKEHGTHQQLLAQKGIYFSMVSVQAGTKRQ
Summary of the method: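 A2780/ADR cells (doxorubicin-selected, P-gp overexpressing), about 30,000 per well in Krebs-HEPES buffer pH 7.4, incubated 30 min at 37 °C with compound (100 nM–100 µM added solutions). Calcein AM (3.125 µM solution added) then fluorescence read every 60 s at 37 °C, ex 485/em 520 nm; slope over minutes 5–30 plotted vs log concentration. Cyclosporine A 10 µM = 100% inhibition, buffer = 0%.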

[8] = Potentiation factor, ratio of GI50 for daunorubicin resistant human A2780 ADR cells expressing P-gp cells to GI50 for reversal of daunorubicin resistance in human A2780 ADR cells assessed as daunorubicin GI50 at 10 uM (reference value: 1 uM); format: functional; summary of the method: as §1
[9] = test system: BCRP (ABCG2); assay: Therapeutic index, ratio of GI50 for antiproliferative activity against dog MDCK-II-BCRP cells to IC50 for inhibition of BCRP (unknown origin) expressed in dog MDCK-II cells; format: toxicity, cell-based
Summary of the method: (§2)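 Ratio of MTT-assay GI50 to transport-inhibition IC50, both in the resistant line. GI50 comes from 72 h exposure at 37 °C to dilutions up to 1000 µM, with medium as 100% and 10% DMSO as 0% viability. IC50 comes from calcein AM (A2780/ADR), daunorubicin (H69AR) or pheophorbide A (MDCK II BCRP) accumulation.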

[10] = test system: H69AR; assay: Antiproliferative activity against human NCI-H69AR cells assessed as reduction in cell viability measured for 72 hrs bt MTT assay; format: functional
[11] = test system: H69AR; assay: Potentiation factor, ratio of GI50 for daunorubicin resistant human NCI-H69AR cells expressing MRP1 cells to GI50 for reversal of daunorubicin resistance in human NCI-H69AR cells assessed as daunorubicin GI50 at 1 uM (reference value: 1 uM); format: functional; summary of the method: as §1
[12] = test system: H69AR; assay: Sensitization of human NCI-H69AR cells expressing MRP1 assessed as maximal sensitivity at 10 uM relative to control; format: functional
Summary of the method: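 Resistant lines were exposed to daunorubicin (A2780/ADR, H69AR) or SN-38 (MDCK II BCRP) over 10 nM–10 µM final, with or without modulator, for 72 h. Viability was read by MTT. Potentiation factor is GI50 without modulator over GI50 with modulator. Maximal sensitization is pf at 10 µM divided by the native resistance factor, in percent.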

[13] = Potentiation factor, ratio of GI50 for SN-38 resistant dog MDCK-II-BCRP cells expressing BCRP cells to GI50 for reversal of SN-38 resistance in dog MDCK-II-BCRP cells assessed as SN-38 GI50 at 10 uM (reference value: 1 uM); format: functional, Canis lupus familiaris; summary of the method: as §1
[14] = test system: P-gp (ABCB1); assay: Therapeutic index, ratio of GI50 for antiproliferative activity against human A2780 ADR cells to IC50 for inhibition of P-gp (unknown origin); format: toxicity, cell-based; summary of the method: as §2
[15] = Reversal of SN-38 resistance in dog MDCK-II-BCRP cells assessed as SN-38 GI50 at 10 uM measured for 72 hrs by MTT assay; format: functional; settings: Canis lupus familiaris; summary of the method: as §1

- GI50 [1]: 55.4 µM
- GI50 [3]: 6.36 µM
- inhibition at 2 h, 10 µM [5]: > 25%
- IC50 [7]: 1.46 µM
Compound: N#Cc1cn(CCCc2ccccc2)c2c(N3CCN(CCc4c[nH]c5ccccc45)CC3)ncnc12
- PF [2]: 1.9
- GI50 [4]: 0.044 µM
- PF [6]: 8.1
- RatioGI50 [8]: 13
- selectivity ratio [9]: 14
- GI50 [10]: 152 µM
- PF [11]: 3.3
- Activity [12]: 81%
- PF [13]: 28
- selectivity ratio [14]: 9.4
- GI50 [15]: 0.061 µM

Source: ChEMBL document CHEMBL5260824, “9-Deazapurines as Broad-Spectrum Inhibitors of the ABC Transport Proteins P-Glycoprotein, Multidrug Resistance-Associated Protein 1, and Breast Cancer Resistance Protein” (J Med Chem, 2017)
